Several values for one entry are separate records, joined by “and”; a condition that tells them apart may be missing. Identical values can stand only once.
Test system: HEK-293T
Experiment: Multiplex assay against HEK293T;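 for Population Tubulin-Different-Phenotype (%): share of the cells with healthy nuclei that show this phenotype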
Assay type: toxicity, cell-based
Conditions: human
Procedure, shortened: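 Hoechst33342, BioTracker Green Microtubule Cytoskeleton Dye, MitoTracker Red and Annexin V Alexa Fluor 680 were added to live cells at seeding, and imaging on a CQ1 microscope at 37°C and 5% CO2 followed compound addition. Gating by CellPathfinder machine learning separated cells into Hoechst high-intensity objects or normal cells, then normal cells into healthy, pyknosed or fragmented nuclei, then pyknosed cells into mitotic or apoptotic. Per cents of healthy-nucleus cells are reported for the tubulin, mitochondrial-mass and membrane-permeability phenotypes.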

[1] = 12 h, 1 µM, compound concentration 1 uM, replicate 1
[2] = 12 h, 1 µM, compound concentration 1 uM, replicate 2
[3] = 12 h, 10 µM, compound concentration 10 uM, replicate 1
[4] = 12 h, 10 µM, compound concentration 10 uM, replicate 2
[5] = 24 h, 1 µM, compound concentration 1 uM, replicate 1
[6] = 24 h, 1 µM, compound concentration 1 uM, replicate 2
[7] = 24 h, 10 µM, compound concentration 10 uM, replicate 1
[8] = 24 h, 10 µM, compound concentration 10 uM, replicate 2
[9] = 48 h, 10 µM, compound concentration 10 uM, replicate 1
[10] = 48 h, 10 µM, compound concentration 10 uM, replicate 2

CN[C@@H]1C[C@H]2O[C@@](C)([C@@H]1OC)n1c3ccccc3c3c4c(c5c6ccccc6n2c5c31)C(=O)NC4 [STAUROSPORINE]
Population Apoptotic (%) [1]: 27% | Population Fragmented Nuclei (%) [1]: 37% | Population Healthy Nuclei (%) [1]: 16% | Population Hoechst High Intensity Objects (%) [1]: 15% | Population Membrane Permeable-Phenotype (%) [1]: 16% | Population Mitochondria Different-Phenotype (%) [1]: 9% | Population Mitotic Cells (%) [1]: 72% | Population Normal (%) [1]: 84% | Population Pyknosed Nuclei (%) [1]: 46% | Population Tubulin-Different-Phenotype (%) [1]: 32% | Population Apoptotic (%) [2]: 9% | Population Fragmented Nuclei (%) [2]: 18% | Population Healthy Nuclei (%) [2]: 35% | Population Hoechst High Intensity Objects (%) [2]: 10% | Population Membrane Permeable-Phenotype (%) [2]: 12% | Population Mitochondria Different-Phenotype (%) [2]: 13% | Population Mitotic Cells (%) [2]: 90% | Population Normal (%) [2]: 89% | Population Tubulin-Different-Phenotype (%) [2]: 74% | Population Apoptotic (%) [3]: 31% and 93% and 82% | Population Fragmented Nuclei (%) [3]: 37% and 33% and 30% | Population Hoechst High Intensity Objects (%) [3]: 15% and 23% and 17% | Population Membrane Permeable-Phenotype (%) [3]: 20% and 15% | Population Normal (%) [3]: 84% and 76% and 82% | Population Pyknosed Nuclei (%) [3]: 48% and 65% and 66% | Population Tubulin-Different-Phenotype (%) [3]: 25% and 33% and 57% | Population Hoechst High Intensity Objects (%) [4]: 20% and 22% and 11% | Population Mitochondria Different-Phenotype (%) [4]: 23% and 35% and 18% | Population Normal (%) [4]: 79% and 77% and 88% | Population Pyknosed Nuclei (%) [4]: 52% and 55% and 35% | Population Apoptotic (%) [5]: 48% | Population Fragmented Nuclei (%) [5]: 35% | Population Healthy Nuclei (%) [5]: 17% | Population Hoechst High Intensity Objects (%) [5]: 15% | Population Membrane Permeable-Phenotype (%) [5]: 18% | Population Mitochondria Different-Phenotype (%) [5]: 16% | Population Mitotic Cells (%) [5]: 51% | Population Normal (%) [5]: 84% | Population Pyknosed Nuclei (%) [5]: 46% | Population Tubulin-Different-Phenotype (%) [5]: 29% | Population Apoptotic (%) [6]: 28% | Population Fragmented Nuclei (%) [6]: 16% | Population Healthy Nuclei (%) [6]: 30% | Population Hoechst High Intensity Objects (%) [6]: 14% | Population Membrane Permeable-Phenotype (%) [6]: 10% | Population Mitochondria Different-Phenotype (%) [6]: 25% | Population Mitotic Cells (%) [6]: 71% | Population Normal (%) [6]: 85% | Population Pyknosed Nuclei (%) [6]: 52% | Population Tubulin-Different-Phenotype (%) [6]: 73% | Population Apoptotic (%) [7]: 58% and 87% and 91% | Population Fragmented Nuclei (%) [7]: 37% and 33% and 27% | Population Hoechst High Intensity Objects (%) [7]: 19% and 21% and 24% | Population Normal (%) [7]: 80% and 75% | Population Pyknosed Nuclei (%) [7]: 46% and 65% and 70% | Population Fragmented Nuclei (%) [8]: 12% and 32% | Population Hoechst High Intensity Objects (%) [8]: 13% and 29% and 22% | Population Membrane Permeable-Phenotype (%) [8]: 12% and 14% | Population Mitochondria Different-Phenotype (%) [8]: 25% and 57% and 62% | Population Normal (%) [8]: 86% and 70% and 77% | Population Pyknosed Nuclei (%) [8]: 48% and 55% and 66% | Population Tubulin-Different-Phenotype (%) [8]: 86% and 61% and 87% | Population Apoptotic (%) [9]: 96% and 92% | Population Fragmented Nuclei (%) [9]: 36% and 37% | Population Healthy Nuclei (%) [9]: 0% and 1% | Population Hoechst High Intensity Objects (%) [9]: 22% and 19% | Population Membrane Permeable-Phenotype (%) [9]: 0% | Population Mitochondria Different-Phenotype (%) [9]: 100% and 80% | Population Mitotic Cells (%) [9]: 3% and 7% | Population Normal (%) [9]: 77% and 80% | Population Pyknosed Nuclei (%) [9]: 62% | Population Tubulin-Different-Phenotype (%) [9]: 100% and 60% | Population Apoptotic (%) [10]: 97% and 93% | Population Fragmented Nuclei (%) [10]: 23% and 21% | Population Healthy Nuclei (%) [10]: 19% and 17% | Population Hoechst High Intensity Objects (%) [10]: 21% and 26% | Population Membrane Permeable-Phenotype (%) [10]: 6% and 5% | Population Mitochondria Different-Phenotype (%) [10]: 66% and 73% | Population Mitotic Cells (%) [10]: 2% and 6% | Population Normal (%) [10]: 73% | Population Pyknosed Nuclei (%) [10]: 57% and 61% | Population Tubulin-Different-Phenotype (%) [10]: 72% and 84%
